Source: PubChem (several laboratories)
PHOSPHO1 block: PubChem AID 1565; Phosphoethanolamine/phosphocholine phosphatase (Homo sapiens), Q8TCT1; recombinant PHOSPHO1, absorbance phosphatase assay; inhibition, % at 13.3 µM; 290,000 compounds, 1.1% hits; in the data active = inhibition above about 60%
hERG protect: hERG rescue from dofetilide block, primary screen, cell-based, CHO-hERG, FluxOR thallium flux, dofetilide IC70. 310,000 compounds, 0.51% hits. Voltage-gated inwardly rectifying potassium channel KCNH2 (Homo sapiens), Q12809. dofetilide IC70 present. activation (rescue from dofetilide block), less the hit threshold, % at 10 µM;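 active = activation above the mean of controls blocked by dofetilide plus 5 SD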;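 note: thallium influx through hERG after potassium depolarization seen as dye fluorescence rise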
KCNK9 inh: KCNK9 potassium channel inhibitors, primary screen, HEK293 cells, thallium flux | Potassium channel subfamily K member 9 (Homo sapiens), Q9NPC2 | FluxOR thallium flux fluorescence; active compounds read low | B-score at 10 µM | 310,000 compounds, 1.2% hits;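 active = ratio B-score over 3 SD below the library mean, with starting fluorescence within 5 SD of its mean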;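 note: negative B-score means less thallium flux so channel inhibition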
Target sequence (Q9NPC2 whole entry, looked up): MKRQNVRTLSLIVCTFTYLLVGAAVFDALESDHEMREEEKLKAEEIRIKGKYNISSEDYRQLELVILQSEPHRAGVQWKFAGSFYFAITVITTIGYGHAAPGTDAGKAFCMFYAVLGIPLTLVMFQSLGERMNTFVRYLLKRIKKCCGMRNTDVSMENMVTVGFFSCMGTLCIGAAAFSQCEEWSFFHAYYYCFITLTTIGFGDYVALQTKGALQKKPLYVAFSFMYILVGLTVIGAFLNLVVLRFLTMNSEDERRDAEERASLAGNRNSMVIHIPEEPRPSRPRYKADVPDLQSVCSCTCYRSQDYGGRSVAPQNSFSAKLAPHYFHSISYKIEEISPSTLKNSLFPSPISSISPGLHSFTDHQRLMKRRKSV
KCNQ1 block: inhibitors of human KCNQ1 channel, primary screen, cell-based, thallium flux, high-throughput; B-score at 10 µM; AID 2642, 2010; 310,000 compounds, 1.3% hits; CHO-K1 KCNQ1, FluxOR thallium flux fluorescence; active compounds read high; Potassium voltage-gated channel subfamily KQT member 1 (Homo sapiens), P51787;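 active = compounds whose thallium flux B-score, printed positive for inhibition, exceeds three library SD while starting fluorescence stays within three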;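 note: channel opened by potassium depolarization with thallium stimulus after 20 min compound exposure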
KCNK3 inh: human KCNK3 channel inhibitors, primary screen, CHO cells, FluxOR thallium flux, B-score; FluxOR fluorescence; active compounds read low; B-score at 10 µM; AID 602410, 2012; 340,000 compounds, 0.84% hits; Potassium channel subfamily K member 3 (Homo sapiens), O14649;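 active = B-score under library mean minus 4 SD, starting fluorescence ratio at most library mean plus 5 SD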;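 note: more negative B-score means stronger inhibition of thallium flux through KCNK3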
KCNQ1 pot: potentiators or activators of KCNQ1 channel, primary screen, cell-based, thallium flux, high-throughput; Potassium voltage-gated channel subfamily KQT member 1 (Homo sapiens), P51787; B-score at 10 µM; AID 2648, 2010; CHO-K1 KCNQ1, thallium flux FluxOR fluorescence; active compounds read high; 310,000 compounds, 0.35% hits;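 active = fluorescence ratio B-score, a plate-corrected score, at least three library SD, with initial intensity B-score within 5 SD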
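System: CHO-K1 cells stably expressing KCNQ1 / Medium: assay buffer for compound exposure, DMSO matched across wells / Reagent: thallium- and potassium-containing depolarizing buffer / Compound: one concentration, matched DMSO / Incubation: 20 min compound pretreatment at room temperature / Measured by: kinetic FluxOR fluorescence, 10 s baseline plus 110 s post-stimulus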
Numbers without * were called inactive; i = inactive; x = no result given. An excerpt weighted towards active compounds, which were near 4% of everything screened.

SMILES	PHOSPHO1 block	hERG protect	KCNK9 inh	KCNQ1 block	KCNK3 inh	KCNQ1 pot
CSc1nnc(N2C(=O)C(O)=C(C(=O)c3ccco3)C2c2ccc(F)cc2)s1 (centres undefined)	7.2	-12.9	i	10*	i	i
CC(=O)Nc1ccc(-c2csc(NC(=O)Cc3ccccc3F)n2)cc1	10.2	-10.5	i	i	i	i
Cc1ccc(COn2c(-c3ccc(Cl)cc3)nc3ccc([N+](=O)[O-])cc32)cc1	17.3	-6.5	i	i	i	i
CCCCC(=O)Nc1nc(C)c(-c2csc(Nc3cc(Cl)ccc3OC)n2)s1	98.7*	-9.0	-7.46*	7*	i	i
O=c1cc(O)sc2ccccc12	24.6	-5.6	i	i	i	i
COc1ccc(CC(=O)NCc2nnc(SCC(=O)Nc3ccc(OC)cc3)n2C)cc1	65.8*	-8.2	i	i	i	i
COc1ccccc1Nc1nc(-c2sc(NC(=O)c3ccccc3)nc2C)cs1	50.0	-22.0	i	i	i	i
O=C(CC(c1ccccc1)c1ccccc1)Nc1nn[nH]n1	27.8	-5.9	i	i	i	i
CC1CCCN(c2nc3ccccc3nc2C(C#N)S(=O)(=O)c2cccs2)C1 (centres undefined)	101.5*	-5.3	i	i	i	i
Cc1ccc(C(=O)CSc2ccccn2)cc1	82.7*	-3.8	i	i	i	i
Clc1cccc(CSc2nnc(-c3sccc3-n3cccc3)o2)c1	23.5	-5.2	i	7*	i	i
COc1ccc([C@H]2CC(=O)C=C(c3ccc(F)nc3)C2)cc1OC	x	x	x	x	i	x
CCCNC(=O)c1ccccc1NC(=O)c1ccc(CSc2ccccc2)cc1	7.0	-3.0	i	6*	i	i
O=C(/C=C/c1ccc(N2CCCCC2)c([N+](=O)[O-])c1)c1ccc(S(=O)(=O)N2CCCC2)cc1	1.5	-6.4	i	i	i	i
Clc1cccc2sc(N3CCCCC3)nc12	-6.7	-9.1	i	i	i	i
CC(=O)OCN(C#N)c1nc(N(C)C)nc(N(C)C)n1	9.6	-13.5	i	i	i	i
Cc1c2cnn(-c3ccccc3)c(=O)c2c(C)n1CCCC(=O)N1CCN(C2CCCCC2)CC1	19.9	-12.5	i	i	i	i
CC(C)(C)c1[nH]nc2c1C(Cc1ccccc1)C(C#N)=C(N)O2 (centres undefined)	-10.1	-19.0	i	i	i	i
Cn1c(=O)n(-c2ccc(Cl)cc2)c(=O)c2c3c(sc21)COC(C)(C)C3	38.2	-5.2	i	i	i	i
COc1cc(C(=O)NCCCN2CCCC2=O)ccc1OCc1ccc(Cl)cc1Cl	x	x	x	x	i	x
CCOCCCn1c(-c2ccc(Cl)cc2)n[nH]c1=S	99.2*	-15.5	i	i	i	i
CCOC(=O)C1=C(C)N=C2c3ccccc3C(=O)C2C1c1ccc(Cl)cc1 (centres undefined)	32.5	-2.4	-8.01*	i	-10.3*	i
CC(=O)Nc1ccc(C(=O)CSc2nc3ccccc3n2CC(=O)N2CCCC2)cc1	71.3*	-14.1	i	i	i	i
CCOc1ccc(CCNC(=O)Cn2ccc3ccccc3c2=O)cc1OCC	28.3	-4.0	i	i	i	i
COc1ccc2c(c1)c(C(=O)CN1CCc3ccccc3C1)c(C)n2C	30.5	-16.4	i	i	i	i
SMILES	PHOSPHO1 block	hERG protect	KCNK9 inh	KCNQ1 block	KCNK3 inh	KCNQ1 pot
O=S(=O)(O)c1cccc2cccc(Nc3ccccc3)c12	x	-2.6	i	i	i	i
CCn1c(SCc2nc3cc(OC)c(OC)cc3c(=O)[nH]2)nc2ccccc21	60.0*	-15.3	i	i	i	i
CC(C)OC(=O)NC(c1ccccc1)C(Cl)(Cl)Cl (centres undefined)	0.7	-17.5	i	i	i	i
Fc1cc(Br)ccc1Nc1nc2ccccc2n2nnnc12	-4.7	-11.1	i	i	i	i
Cc1nc2[nH]c(=S)[nH]c2cc1Br	101.1*	-3.3	i	i	i	i
CC(C)C[C@H](NC(=O)c1nc[nH]c1C(=O)NCC(=O)OC(C)(C)C)C(=O)OCc1ccccc1	8.9	-7.5	i	i	i	i
CC1=NN(C(=O)c2ccco2)C(O)(c2ccccc2)C1 (centres undefined)	31.5	-9.3	i	i	i	i
CCSc1nc2sc3c(c2c(=O)n1C1CCCCC1)CCN(C)C3	60.2*	x	x	x	i	x
COc1cccc(Nc2nnc(SCC(=O)Nc3sccc3C(N)=O)s2)c1	61.8*	-12.4	i	i	i	i
CCCn1nc(NC(=O)c2cccs2)c2cc3cc(C)ccc3nc21	-1.5	-19.0	-7.07*	i	i	i
CC(C)(C)C(=O)N1CCCC1C(=O)O (centres undefined)	21.7	4.9*	i	i	i	i
COc1ccc(O)c(CN2CCC(n3nccc3NC(=O)CCOc3ccccc3)CC2)c1	52.6	-11.2	i	i	i	i
C=CCn1c(=O)c(C(=O)Nc2ccccc2C(=O)OCC)c(O)c2ccccc21	-6.1	-14.4	i	i	-9.88*	i
CCC(=O)N(Cc1c(C)nn(-c2ccccc2)c1Cl)c1ccc(Cl)cc1	0.6	-12.7	i	6*	i	i
Cc1cc(N2CCOCC2)n2ncc(-c3ccc(Cl)cc3)c2n1	28.8	-5.9	i	i	i	i
CCOC(=O)c1ccc(Nc2nc(-c3cccnc3)nc3ccccc23)cc1	35.4	-6.7	-7.06*	i	i	i
COc1ccc(-c2cc3c(=O)n(CC(=O)NCc4cccnc4)ncn3n2)cc1	20.2	-8.3	i	i	i	i
